Reference: ChEMBL document CHEMBL1671684, “In vitro resistance profile of the hepatitis C virus NS3/4A protease inhibitor TMC435” (Antimicrob Agents Chemother, 2010)
Activity calls are given as the source filed them. No cut-off for these calls is given here.

Key:
Hepatitis C virus [1] = assay: Antiviral activity against Hepatitis C virus subtype 1b expressing NS3 A156V mutant infected in HuH7 cells after 48 hrs by luciferase reporter assay; format: functional, organism-based, Hepacivirus hominis; details: genotype 1b, Huh-7, 48 h
Outline: (§1)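 Genotype 1b con1 subgenomic bicistronic replicon (clone ET) with luciferase reporter and adaptive mutations E1202G, T1280I, K1846T, carrying site-directed NS3 single or double mutations. 10 μg wild-type or mutant replicon RNA electroporated into Huh7-lunet cells, seeded 4,000 cells/well over a nine-point inhibitor dilution series, 48 h at 37°C, 5% CO2, then luminescence read. EC50 taken as median of individual experiments; fold change relative to parental replicon EC50.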

Hepatitis C virus [2] = assay: Ratio of EC50 for Hepatitis C virus subtype 1b expressing NS3 A156G mutant to EC50 for Hepatitis C virus subtype 1b expressing WT NS3 infected in HuH7 cells after 48 hrs by luciferase reporter assay; format: functional, Hepacivirus hominis, genotype 1b, Huh-7; outline: as §1
[3] = Inhibition of Hepatitis C virus subtype 2a NS3/4A protease
Hepatitis C virus [4] = assay: Antiviral activity against Hepatitis C virus subtype 1b expressing NS3 F43S and Q80R mutant infected in HuH7 cells after 48 hrs by luciferase reporter assay; format: functional, organism-based, Hepacivirus hominis; details: genotype 1b, Huh-7, 48 h; outline: as §1
Hepatitis C virus [5] = assay: Ratio of EC50 for Hepatitis C virus subtype 1b expressing NS3 Q41R mutant to EC50 for Hepatitis C virus subtype 1b expressing WT NS3 infected in HuH7 cells after 48 hrs by luciferase reporter assay; format: functional, Hepacivirus hominis, genotype 1b, Huh-7
Outline: (§2)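 Transient replicon assay: site-directed single or multiple NS3 mutations engineered into genotype 1b (con1, clone ET) subgenomic bicistronic replicon with luciferase reporter and adaptive mutations E1202G, T1280I, K1846T. Huh7-lunet cells electroporated with 10 μg wild-type or mutant replicon RNA, seeded 4,000 cells/well with nine-point inhibitor dilution; 48 h, 37°C, 5% CO2; luminescence read-out. EC50 as median of individual experiments; fold change versus parental replicon EC50.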

Hepatitis C virus [6] = assay: Antiviral activity against Hepatitis C virus subtype 1b expressing NS3 R155T mutant infected in HuH7 cells after 48 hrs by luciferase reporter assay; format: functional, organism-based, Hepacivirus hominis; details: genotype 1b, Huh-7, 48 h; outline: as §1
[7] = Inhibition of Hepatitis C virus subtype 4a NS3/4A protease
Hepatitis C virus [8] = assay: Antiviral activity against Hepatitis C virus subtype 2a JFH1 infected in HuH7.5 cells assessed as delay in occurrence of the viral-induced CPE at 500 nM after 3 days by luciferase reporter assay; format: functional, organism-based; details: Hepacivirus hominis
Hepatitis C virus [9] = assay: Antiviral activity against Hepatitis C virus subtype 1b expressing NS3 Q41R mutant infected in HuH7 cells after 48 hrs by luciferase reporter assay; format: functional, organism-based, Hepacivirus hominis; details: genotype 1b, Huh-7, 48 h; outline: as §1
Hepatitis C virus [10] = assay: Antiviral activity against Hepatitis C virus subtype 1b expressing NS3 D168E mutant infected in HuH7 cells after 48 hrs by luciferase reporter assay; format: functional, organism-based, Hepacivirus hominis; details: genotype 1b, Huh-7, 48 h; outline: as §1
Hepatitis C virus [11] = assay: Antiviral activity against Hepatitis C virus subtype 1b expressing NS3 V170A mutant infected in HuH7 cells after 48 hrs by luciferase reporter assay; format: functional, organism-based, Hepacivirus hominis; details: genotype 1b, Huh-7, 48 h; outline: as §1
[12] = Inhibition of Hepatitis C virus subtype 6a NS3/4A protease
Hepatitis C virus [13] = assay: Antiviral activity against Hepatitis C virus subtype 2a JFH1 infected in HuH7.5 cells assessed as viral RNA replication after initial decline at 4000 nM after 3 days by TaqMan RT-PCR; format: functional, organism-based; details: Hepacivirus hominis
Hepatitis C virus [14] = assay: Antiviral activity against Hepatitis C virus infected in HuH7 cells assessed as cell viability at 25 times EC50 after 2 to 3 weeks by neutral red assay in presence of 1,000 ug/ml G418; format: functional, organism-based; details: Hepacivirus hominis; Huh-7
Outline: (§3)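 Huh7-Luc genotype 1b (con1, clone ET) replicon cells, 20,000 per 10-cm dish in DMEM with 1,000 μg/ml G418. Cells got one inhibitor or a two-inhibitor combination, dosed as multiples of each inhibitor's EC50 from a genotype 1b luciferase replicon assay. Held at 37°C, 5% CO2, with medium plus compound refreshed twice weekly. After 2–3 weeks, surviving colonies were stained with neutral red and counted. Three independent experiments.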

Hepatitis C virus [15] = assay: Antiviral activity against Hepatitis C virus subtype 2a JFH1 infected in HuH7.5 cells assessed as reduction in cellular viral RNA levels normalized to RPL13A RNA levels at 500 nM after 3 days by TaqMan RT-PCR; format: functional, organism-based; details: Hepacivirus hominis
Hepatitis C virus [16] = assay: Antiviral activity against Hepatitis C virus subtype 2a JFH1 infected in HuH7.5 cells assessed as viral RNA replication after initial decline at 500 nM after 3 days by TaqMan RT-PCR; format: functional, organism-based; details: Hepacivirus hominis
Hepatitis C virus [17] = assay: Antiviral activity against Hepatitis C virus subtype 1b expressing NS3 Q80L mutant infected in HuH7 cells after 48 hrs by luciferase reporter assay; format: functional, organism-based, Hepacivirus hominis; details: genotype 1b, Huh-7, 48 h; outline: as §1
Hepatitis C virus [18] = assay: Ratio of EC50 for Hepatitis C virus subtype 1b expressing NS3 T54A mutant to EC50 for Hepatitis C virus subtype 1b expressing WT NS3 infected in HuH7 cells after 48 hrs by luciferase reporter assay; format: functional, Hepacivirus hominis, genotype 1b, Huh-7; outline: as §2
Hepatitis C virus [19] = assay: Antiviral activity against Hepatitis C virus infected in HuH7 cells assessed as cell viability at 10 times EC50 after 2 to 3 weeks by neutral red assay in presence of 1,000 ug/ml G418; format: functional, organism-based; details: Hepacivirus hominis; Huh-7; outline: as §3
Hepatitis C virus [20] = assay: Ratio of EC50 for Hepatitis C virus subtype 1b expressing NS3 F43S and Q80R mutant to EC50 for Hepatitis C virus subtype 1b expressing WT NS3 infected in HuH7 cells after 48 hrs by luciferase reporter assay; format: functional, Hepacivirus hominis, genotype 1b, Huh-7; outline: as §2
Hepatitis C virus [21] = assay: Antiviral activity against Hepatitis C virus subtype 1b expressing NS3 V170T mutant infected in HuH7 cells after 48 hrs by luciferase reporter assay; format: functional, organism-based, Hepacivirus hominis; details: genotype 1b, Huh-7, 48 h; outline: as §1
[22] = Inhibition of Hepatitis C virus subtype 3a NS3/4A protease
Hepatitis C virus [23] = assay: Antiviral activity against Hepatitis C virus subtype 2a JFH1 infected in HuH7.5 cells assessed as occurrence of the viral-induced CPE at 4000 nM after 3 days by luciferase reporter assay; format: functional, organism-based; details: Hepacivirus hominis
[24] = Inhibition of Hepatitis C virus subtype 5a NS3/4A protease
Hepatitis C virus [25] = assay: Ratio of EC50 for Hepatitis C virus subtype 1b expressing NS3 Q80K and R155K mutant to EC50 for Hepatitis C virus subtype 1b expressing WT NS3 infected in HuH7 cells after 48 hrs by luciferase reporter assay; format: functional, Hepacivirus hominis, genotype 1b, Huh-7; outline: as §2
Hepatitis C virus [26] = assay: Antiviral activity against Hepatitis C virus subtype 1b expressing NS3 Q80K and R155K mutant infected in HuH7 cells after 48 hrs by luciferase reporter assay; format: functional, organism-based, Hepacivirus hominis; details: genotype 1b, Huh-7, 48 h; outline: as §1
Hepatitis C virus [27] = assay: Antiviral activity against Hepatitis C virus subtype 1b expressing NS3 D168A mutant infected in HuH7 cells after 48 hrs by luciferase reporter assay; format: functional, organism-based, Hepacivirus hominis; details: genotype 1b, Huh-7, 48 h; outline: as §1
Hepatitis C virus [28] = assay: Ratio of EC50 for Hepatitis C virus subtype 1b expressing NS3 Q80K mutant to EC50 for Hepatitis C virus subtype 1b expressing WT NS3 infected in HuH7 cells after 48 hrs by luciferase reporter assay; format: functional, Hepacivirus hominis, genotype 1b, Huh-7; outline: as §2
Hepatitis C virus [29] = assay: Ratio of EC50 for Hepatitis C virus subtype 1b expressing NS3 A156T mutant to EC50 for Hepatitis C virus subtype 1b expressing WT NS3 infected in HuH7 cells after 48 hrs by luciferase reporter assay; format: functional, Hepacivirus hominis, genotype 1b, Huh-7; outline: as §1
Hepatitis C virus [30] = assay: Antiviral activity against Hepatitis C virus subtype 1b expressing NS3 R155Q mutant infected in HuH7 cells after 48 hrs by luciferase reporter assay; format: functional, organism-based, Hepacivirus hominis; details: genotype 1b, Huh-7, 48 h; outline: as §1
Hepatitis C virus [31] = assay: Inhibition of Hepatitis C virus subtype 1b NS3/4A protease
Hepatitis C virus [32] = assay: Antiviral activity against Hepatitis C virus subtype 1b infected in HuH7 cells after 72 hrs by luciferase reporter gene assay; details: genotype 1b, Huh-7, 72 h

Compound | EC50 (Hepatitis C virus [1]) [nM] | Ratio EC50 (Hepatitis C virus [2]) | EC50 (Hepatitis C virus [4]) [nM] | Ratio EC50 (Hepatitis C virus [5]) | EC50 (Hepatitis C virus [6]) [nM] | EC50 (Hepatitis C virus [9]) [nM] | EC50 (Hepatitis C virus [10]) [nM] | EC50 (Hepatitis C virus [11]) [nM] | EC50 (Hepatitis C virus [17]) [nM] | Ratio EC50 (Hepatitis C virus [18]) | Ratio EC50 (Hepatitis C virus [20]) | EC50 (Hepatitis C virus [21]) [nM] | Ratio EC50 (Hepatitis C virus [25]) | EC50 (Hepatitis C virus [26]) [nM] | EC50 (Hepatitis C virus [27]) [nM] | Ratio EC50 (Hepatitis C virus [28]) | Ratio EC50 (Hepatitis C virus [29]) | EC50 (Hepatitis C virus [30]) [nM] | also measured
COc1ccc2c(O[C@@H]3C[C@H]4C(=O)N[C@]5(C(=O)NS(=O)(=O)C6CC6)C[C@H]5/C=C\CCCCN(C)C(=O)[C@@H]4C3)cc(-c3nc(C(C)C)cs3)nc2c1C [SIMEPREVIR] | 2150 | 16 | 1820 | 1.7 | 314 | 18 | 302 | 22 | 12 | 0.6 | 286 | 52 | 364 | 4650 | 6360 | 7.7 | 44 | 21 | IC50 [3]: < 13 nM; IC50 [7]: < 13 nM; inhibition (Hepatitis C virus [8]): Active; IC50 [12]: < 13 nM; inhibition (Hepatitis C virus [13]): inactive; inhibition (Hepatitis C virus [14]): inactive; inhibition (Hepatitis C virus [15]): Active; inhibition (Hepatitis C virus [16]): inactive; inhibition (Hepatitis C virus [19]): inactive; IC50 [22]: 37 nM; inhibition (Hepatitis C virus [23]): Active; IC50 [24]: < 13 nM; Ki (Hepatitis C virus [31]): 0.5 nM; EC50 (Hepatitis C virus [32]): 8 nM
COc1ccc2c(O[C@@H]3C[C@H]4C(=O)N[C@]5(C(=O)O)C[C@H]5/C=C\CCCCC[C@H](NC(=O)OC5CCCC5)C(=O)N4C3)cc(-c3csc(NC(C)C)n3)nc2c1 [CILUPREVIR] | 1520 | 12 | 0.4 | 2.8 | 685 | 2.3 | 40 | – | – | 0.6 | 0.6 | 4.8 | 736 | 705 | 304 | 0.9 | 1344 | 248 | –
CC(C)(C)NC(=O)N[C@H](C(=O)N1C[C@H]2[C@@H]([C@H]1C(=O)NC(CC1CCC1)C(=O)C(N)=O)C2(C)C)C(C)(C)C (stereo not given in full) [BOCEPREVIR] | 9670 | 2.1 | 1550 | – | 5460 | – | 69 | 1550 | 133 | 2.1 | 7.4 | 210 | 5.1 | 1080 | 100 | 0.8 | 65 | 174 | –
CCC[C@H](NC(=O)[C@@H]1[C@H]2CCC[C@H]2CN1C(=O)[C@@H](NC(=O)[C@@H](NC(=O)c1cnccn1)C1CCCCC1)C(C)(C)C)C(=O)C(=O)NC1CC1 [TELAPREVIR] | 15500 | 0.6 | – | – | 22700 | – | 113 | – | – | 7.5 | – | – | 4.6 | 2960 | 46 | 0.5 | 105 | 570 | –
